Experimental data from ChEMBL document CHEMBL4033786, “Discovery of Novel 1-Cyclopentenyl-3-phenylureas as Selective, Brain Penetrant, and Orally Bioavailable CXCR2 Antagonists” (J Med Chem, 2018).

Tests used:
[1] = target: C-C chemokine receptor type 7 (Homo sapiens, UniProt P32248); assay: Antagonist activity at CCR7 (unknown origin)
Outline: (§1)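 β-arrestin assays run in both agonist and antagonist modes across a panel of 18 CXC and CC chemokine receptors.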

[2] = Elimination half life in Wistar rat at 0.98 mg/kg, iv measured up to 4 hrs post dose; type: ADME, organism-based; conditions: in vivo, read-out: beta t1/2 (converted)
[3] = target: C-X-C chemokine receptor type 4 (Homo sapiens, UniProt P61073); assay: Antagonist activity at CXCR4 (unknown origin); outline: as §1
[4] = Tmax in dog at 1.29 mg/kg, po measured up to 4 hrs post dose; type: ADME, organism-based, Canis lupus familiaris; conditions: in vivo
[5] = Oral bioavailability in Wistar rat at 2.41 mg/kg measured up to 4 hrs after dose; type: ADME, organism-based; conditions: in vivo
[6] = target: CX3C chemokine receptor 1 (Homo sapiens, UniProt P49238); assay: Agonist activity at CX3CR1 (unknown origin); outline: as §1
[7] = Unbound brain-to-blood concentration ratio in Han-Wistar SOA rat model at 2 mg/kg administered via oral gavage by UPLC/MS/MS analysis; type: ADME, organism-based; conditions: read-out: K(p,uu,brain)
Outline: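 Male Han-Wistar rats given a single 2 mg/kg oral gavage as a suspension in DMSO:1% methylcellulose (1:99). Blood was taken by cardiac puncture under isoflurane at 0.25–7 h, diluted 1:3 with water, and brains were homogenized in 3-fold PBS. Samples were extracted by acetonitrile protein precipitation and quantified by UPLC/MS/MS. Kp = brain DNAUC0-7h/blood DNAUC0-7h; Kp,uu = Kp×Fu,br/Fu,bl.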

[8] = Cmax in Wistar rat at 2.41 mg/kg, po measured up to 4 hrs post dose; type: ADME, organism-based; set-up: dose 2.41 mg/kg, route oral; conditions: in vivo

C-C chemokine receptor type 7, sequence (P32248 whole entry): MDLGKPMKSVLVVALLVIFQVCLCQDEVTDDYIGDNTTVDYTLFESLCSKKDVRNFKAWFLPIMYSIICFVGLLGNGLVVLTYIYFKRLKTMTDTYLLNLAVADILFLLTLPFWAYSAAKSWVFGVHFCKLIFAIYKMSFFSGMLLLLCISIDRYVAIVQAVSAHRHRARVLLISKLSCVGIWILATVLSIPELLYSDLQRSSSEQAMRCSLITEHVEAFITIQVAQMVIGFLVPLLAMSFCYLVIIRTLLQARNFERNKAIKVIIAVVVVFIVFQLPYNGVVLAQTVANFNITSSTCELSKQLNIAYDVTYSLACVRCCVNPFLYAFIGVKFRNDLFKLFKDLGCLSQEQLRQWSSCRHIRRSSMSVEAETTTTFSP
C-X-C chemokine receptor type 4, sequence (P61073 whole entry): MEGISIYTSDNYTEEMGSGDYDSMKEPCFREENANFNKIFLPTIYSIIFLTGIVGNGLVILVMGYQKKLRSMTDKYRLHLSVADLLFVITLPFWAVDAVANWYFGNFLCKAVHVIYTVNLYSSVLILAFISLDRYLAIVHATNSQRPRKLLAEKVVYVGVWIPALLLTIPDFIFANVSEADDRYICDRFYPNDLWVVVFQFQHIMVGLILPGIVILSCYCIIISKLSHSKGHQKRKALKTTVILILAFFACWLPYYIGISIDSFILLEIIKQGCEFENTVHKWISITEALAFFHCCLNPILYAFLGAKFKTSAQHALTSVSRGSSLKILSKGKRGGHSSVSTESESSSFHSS
CX3C chemokine receptor 1, sequence (P49238 whole entry): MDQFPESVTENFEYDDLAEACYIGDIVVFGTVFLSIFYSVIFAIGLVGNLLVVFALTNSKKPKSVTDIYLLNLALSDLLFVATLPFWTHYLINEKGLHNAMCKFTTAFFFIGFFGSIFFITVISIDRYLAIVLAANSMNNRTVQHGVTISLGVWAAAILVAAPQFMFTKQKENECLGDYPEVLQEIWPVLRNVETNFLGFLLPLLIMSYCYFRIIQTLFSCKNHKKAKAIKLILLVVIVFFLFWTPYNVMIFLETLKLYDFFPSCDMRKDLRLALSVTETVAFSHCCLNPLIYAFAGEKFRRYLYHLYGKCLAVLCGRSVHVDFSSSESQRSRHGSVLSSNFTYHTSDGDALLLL

IC50 [1]: > 10 µM
half-life [2]: 4.3 h
IC50 [3]: > 10 µM
Tmax [4]: 1.1 h
bioavailability [5]: 47%
EC50 [6]: > 10 µM
Kp uu [7]: 0.63
Cmax [8]: 452 ng/mL
Structure (SMILES): CC1=CCC[C@H]1NC(=O)Nc1ccc(Cl)c(S(=O)(=O)[C@@]2(C)CCOC2)c1O
